# According to ChEMBL document CHEMBL4837261, “Optimization of TopoIV Potency, ADMET Properties, and hERG Inhibition of 5-Amino-1,3-dioxane-Linked Novel Bacterial Topoisomerase Inhibitors: Identification of a Lead with In Vivo Efficacy against MRSA” (J Med Chem, 2021):
# Legend:
# [1] = Growth inhibition of human K/VP.5 cells incubated for 48 hrs by NBTI cell counting analysis; type: functional; settings: K562, 48 h
# [2] = AUClast in ICR (CD-1) mouse at 50 mg/kg, po measured up to 1440 mins by LC-MS/MS analysis; type: ADME, organism-based; design: route oral, dose 50 mg/kg, time <=1440; settings: in vivo
# How it was run: (§1)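 Male ICR (CD-1) mice, 22 ± 2 g, given the free base in DMSO/Solutol HS-15/0.9% NaCl (5/5/90, v/v/v), IV at 10 mg/kg or PO at 50 mg/kg; 24 mice per route, three per timepoint. Plasma was taken by cardiac puncture at 3–1440 min (IV) or 10–1440 min (PO), measured by LC-MS/MS, and parameters were derived by noncompartmental analysis.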
# [3] = test system: Escherichia coli; assay: Antibacterial activity against Escherichia coli isolates by CLSI method; type: functional
# [4] = target: CYP2C8 (Homo sapiens, UniProt P10632); assay: Inhibition of CYP2C8 (unknown origin) at 10 uM relative to control; type: ADME
# Chain of CYP2C8 (P10632 whole entry): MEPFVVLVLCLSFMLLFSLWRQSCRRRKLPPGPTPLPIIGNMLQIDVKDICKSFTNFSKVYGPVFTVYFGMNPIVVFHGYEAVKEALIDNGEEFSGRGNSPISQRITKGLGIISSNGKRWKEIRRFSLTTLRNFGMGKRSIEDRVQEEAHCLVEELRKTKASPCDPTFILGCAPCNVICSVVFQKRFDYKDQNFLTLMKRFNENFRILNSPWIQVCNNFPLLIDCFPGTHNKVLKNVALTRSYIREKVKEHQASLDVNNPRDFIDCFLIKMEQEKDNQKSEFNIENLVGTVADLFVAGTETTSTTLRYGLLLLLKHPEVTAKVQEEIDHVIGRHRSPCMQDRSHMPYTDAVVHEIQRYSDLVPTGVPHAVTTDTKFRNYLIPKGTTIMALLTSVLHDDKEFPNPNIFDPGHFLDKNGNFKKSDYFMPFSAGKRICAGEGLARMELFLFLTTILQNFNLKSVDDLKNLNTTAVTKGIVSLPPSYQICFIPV
# [5] = test system: Enterococcus faecium; assay: Antibacterial activity against vancomycin-resistant Enterococcus faecium by CLSI method; type: functional
# [6] = Clearance in ICR (CD-1) mouse at 10 mg/kg, iv measured up to 1440 mins by LC-MS/MS analysis; type: ADME, organism-based; settings: in vivo; how it was run: as §1
# [7] = target: CYP2B6 (Homo sapiens, UniProt P20813); assay: Inhibition of CYP2B6 (unknown origin) at 10 uM relative to control; type: ADME
# [8] = target: 5-hydroxytryptamine receptor 2B (Homo sapiens) (UniProt P41595); assay: Displacement of [3H]Lysergic acid diethylamide from human recombinant 5HT2B receptor expressed in CHO-K1 cells at 100 uM by radioligand binding assay; type: cell-based
# Chain of 5-hydroxytryptamine receptor 2B (Homo sapiens) (P41595 whole entry): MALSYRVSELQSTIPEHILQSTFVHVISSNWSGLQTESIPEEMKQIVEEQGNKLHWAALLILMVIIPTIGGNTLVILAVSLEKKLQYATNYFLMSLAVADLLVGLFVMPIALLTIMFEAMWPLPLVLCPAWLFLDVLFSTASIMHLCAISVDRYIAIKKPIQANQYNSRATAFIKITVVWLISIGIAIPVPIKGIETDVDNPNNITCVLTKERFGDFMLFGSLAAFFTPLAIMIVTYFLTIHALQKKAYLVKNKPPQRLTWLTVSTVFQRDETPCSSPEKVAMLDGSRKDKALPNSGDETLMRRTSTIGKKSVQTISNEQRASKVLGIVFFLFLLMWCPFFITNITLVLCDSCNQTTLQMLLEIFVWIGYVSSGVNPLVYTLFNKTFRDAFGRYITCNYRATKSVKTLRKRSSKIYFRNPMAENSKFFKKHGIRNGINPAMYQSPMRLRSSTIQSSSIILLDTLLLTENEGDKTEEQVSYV
# [9] = target: CYP2D6 (Homo sapiens, UniProt P10635); assay: Inhibition of CYP2D6 (unknown origin) at 10 uM relative to control; type: ADME
# Chain of CYP2D6 (P10635 whole entry): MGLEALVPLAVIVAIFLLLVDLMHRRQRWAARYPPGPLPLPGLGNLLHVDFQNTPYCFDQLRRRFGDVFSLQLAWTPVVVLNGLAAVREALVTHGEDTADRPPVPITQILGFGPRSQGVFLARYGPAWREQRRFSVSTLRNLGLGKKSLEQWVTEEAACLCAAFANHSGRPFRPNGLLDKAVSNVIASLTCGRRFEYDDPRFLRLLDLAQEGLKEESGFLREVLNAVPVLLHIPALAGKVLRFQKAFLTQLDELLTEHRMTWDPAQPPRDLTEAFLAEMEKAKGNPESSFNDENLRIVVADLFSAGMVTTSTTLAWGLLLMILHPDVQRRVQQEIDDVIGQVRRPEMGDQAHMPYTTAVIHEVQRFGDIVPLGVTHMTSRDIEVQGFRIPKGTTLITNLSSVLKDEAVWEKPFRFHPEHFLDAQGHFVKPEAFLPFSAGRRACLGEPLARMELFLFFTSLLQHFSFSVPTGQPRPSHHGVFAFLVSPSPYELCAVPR
# [10] = Half life in ICR (CD-1) mouse at 10 mg/kg, iv measured up to 1440 mins by LC-MS/MS analysis; type: ADME, organism-based; settings: in vivo; how it was run: as §1
# [11] = target: Acetylcholinesterase (Homo sapiens) (UniProt P22303); assay: Inhibition of human recombinant acetylcholinesterase receptor expressed in HEK293 cells at 100 uM by spectrophotometry; type: cell-based
# Chain of Acetylcholinesterase (Homo sapiens) (P22303 whole entry): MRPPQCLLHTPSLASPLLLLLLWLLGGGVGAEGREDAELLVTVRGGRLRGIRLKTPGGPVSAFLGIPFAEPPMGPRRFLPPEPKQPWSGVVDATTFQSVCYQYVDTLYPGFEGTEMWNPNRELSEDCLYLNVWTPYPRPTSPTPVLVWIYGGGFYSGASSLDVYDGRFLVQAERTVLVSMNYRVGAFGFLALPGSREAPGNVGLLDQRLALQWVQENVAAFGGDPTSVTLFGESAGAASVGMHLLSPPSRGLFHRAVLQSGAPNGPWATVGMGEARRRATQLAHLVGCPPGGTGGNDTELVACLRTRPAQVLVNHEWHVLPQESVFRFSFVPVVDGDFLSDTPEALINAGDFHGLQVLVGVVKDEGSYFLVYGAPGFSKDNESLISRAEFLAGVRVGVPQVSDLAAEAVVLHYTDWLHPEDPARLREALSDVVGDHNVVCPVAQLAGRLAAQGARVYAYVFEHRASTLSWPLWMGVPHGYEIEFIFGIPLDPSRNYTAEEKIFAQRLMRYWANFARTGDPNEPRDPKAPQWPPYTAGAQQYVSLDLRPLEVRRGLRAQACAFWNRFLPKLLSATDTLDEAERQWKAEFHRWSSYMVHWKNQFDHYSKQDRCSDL
# [12] = test system: Staphylococcus aureus; assay: Antibacterial activity against Staphylococcus aureus ATCC 29213 by CLSI method; type: functional
# [13] = test system: Staphylococcus aureus; assay: Antibacterial activity against cystic fibrosis isolate Staphylococcus aureus by CLSI method; type: functional
# [14] = test system: THP-1; assay: Cytotoxicity against human THP-1 cells; type: cell-based
# How it was run: (§2)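 THP-1, HepG2 and HeLa cells were exposed to compound from 128 to 0.0625 μg/mL. IC50 was obtained by nonlinear regression of the inhibition curves.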
# [15] = target: Cav1.2 (Homo sapiens, UniProt Q13936); assay: Inhibition of recombinant human Cav1.2 expressed in human HEK293 cells at 100 uM measured at peak current by automated Qpatch clamp assay relative to control; type: ADME, cell-based; settings: HEK293 cells expressing recombinant human Cav1.2
# [16] = test system: Streptococcus pyogenes; assay: Antibacterial activity against Streptococcus pyogenes isolates by CLSI method; type: functional
# [17] = test system: HeLa; assay: Cytotoxicity against human HeLa cells; type: cell-based; how it was run: as §2
# [18] = target: CYP1A2 (Homo sapiens, UniProt P05177); assay: Inhibition of CYP1A2 (unknown origin) at 10 uM relative to control; type: ADME
# [19] = target: KCNQ1 (Homo sapiens, UniProt P51787); assay: Inhibition of recombinant human KCNQ1 expressed in CHO-K1 cells at 100 uM by automated Qpatch clamp assay relative to control; type: ADME, cell-based; settings: CHO-K1 cells expressing recombinant human KCNQ1
# Chain of KCNQ1 (P51787 whole entry): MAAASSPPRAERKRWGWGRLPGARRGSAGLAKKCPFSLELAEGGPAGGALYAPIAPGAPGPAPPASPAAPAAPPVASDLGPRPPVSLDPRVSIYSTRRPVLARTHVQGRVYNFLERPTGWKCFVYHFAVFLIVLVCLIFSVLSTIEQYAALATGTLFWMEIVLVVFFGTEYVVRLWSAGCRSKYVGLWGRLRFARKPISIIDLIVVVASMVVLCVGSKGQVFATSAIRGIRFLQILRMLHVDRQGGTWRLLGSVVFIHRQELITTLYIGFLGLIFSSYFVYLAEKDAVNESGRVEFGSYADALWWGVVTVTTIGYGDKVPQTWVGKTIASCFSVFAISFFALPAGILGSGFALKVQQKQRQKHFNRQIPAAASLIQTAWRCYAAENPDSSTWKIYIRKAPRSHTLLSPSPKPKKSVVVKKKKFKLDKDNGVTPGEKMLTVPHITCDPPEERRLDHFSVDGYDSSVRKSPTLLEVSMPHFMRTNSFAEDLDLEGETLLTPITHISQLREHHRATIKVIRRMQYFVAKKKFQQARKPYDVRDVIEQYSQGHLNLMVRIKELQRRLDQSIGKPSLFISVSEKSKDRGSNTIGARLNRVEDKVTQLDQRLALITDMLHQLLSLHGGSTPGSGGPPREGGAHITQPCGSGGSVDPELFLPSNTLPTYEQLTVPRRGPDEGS
# [20] = AUClast in ICR (CD-1) mouse at 10 mg/kg, iv measured up to 1440 mins by LC-MS/MS analysis; type: ADME, organism-based; design: route intravenous, dose 10 mg/kg, time <=1440; settings: in vivo; how it was run: as §1
# [21] = target: Cytochrome P450 2C19 (Homo sapiens, UniProt P33261); assay: Inhibition of CYP2C19 (unknown origin); type: ADME
# Chain of Cytochrome P450 2C19 (P33261 whole entry): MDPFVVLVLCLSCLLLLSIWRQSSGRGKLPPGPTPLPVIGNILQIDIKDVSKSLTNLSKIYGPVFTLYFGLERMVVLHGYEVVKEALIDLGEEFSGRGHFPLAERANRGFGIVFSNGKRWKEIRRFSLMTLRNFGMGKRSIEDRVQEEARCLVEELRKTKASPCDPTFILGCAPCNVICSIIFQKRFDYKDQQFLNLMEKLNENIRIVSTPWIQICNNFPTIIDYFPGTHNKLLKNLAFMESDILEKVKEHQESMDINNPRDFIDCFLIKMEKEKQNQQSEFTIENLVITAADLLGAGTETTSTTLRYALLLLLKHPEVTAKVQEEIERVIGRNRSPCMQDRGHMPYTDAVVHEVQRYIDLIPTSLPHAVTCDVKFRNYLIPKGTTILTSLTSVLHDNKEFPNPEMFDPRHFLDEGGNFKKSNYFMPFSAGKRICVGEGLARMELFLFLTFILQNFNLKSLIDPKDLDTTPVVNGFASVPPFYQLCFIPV
# [22] = test system: Staphylococcus aureus; assay: Antibacterial activity against methicillin-resistant Staphylococcus aureus ATCC 33591 infected in iv dosed CD1 mouse model of septicemia assessed as mouse survival at 1 to 10 mg/kg, iv administered 0.5 to 3.5 hrs post injection measured for 7 days relative to control; type: functional; settings: dose 1-10 mg/kg, time 7 day
# How it was run: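 Female CD-1 mice (18–20 g), in groups of six, were infected IP with 1.3 × 10^8 CFU MRSA ATCC 33591 suspended in 8% hog gastric mucin (pH 7.5). Compound was given as the methanesulfonate salt in 5% DMSO/water for injection, by IV tail vein at 0.5, 1.5, 2.5 and 3.5 h post infection. Dose levels were 1, 5, 10, 25 and 50 mg/kg/dose. Survival was followed for 7 days against untreated infection controls.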
# [23] = target: Topoisomerase IV (Staphylococcus aureus, UniProt P0C1S7+P0C1U9); assay: Inhibition of Staphylococcus aureus topoisomerase IV decatenation activity using kDNA as substrate by ethidium bromide/bromophenol blue staining based agarose gel electrophoresis analysis; type: protein-complex assay
# Chain of Topoisomerase IV (P0C1U9 whole entry): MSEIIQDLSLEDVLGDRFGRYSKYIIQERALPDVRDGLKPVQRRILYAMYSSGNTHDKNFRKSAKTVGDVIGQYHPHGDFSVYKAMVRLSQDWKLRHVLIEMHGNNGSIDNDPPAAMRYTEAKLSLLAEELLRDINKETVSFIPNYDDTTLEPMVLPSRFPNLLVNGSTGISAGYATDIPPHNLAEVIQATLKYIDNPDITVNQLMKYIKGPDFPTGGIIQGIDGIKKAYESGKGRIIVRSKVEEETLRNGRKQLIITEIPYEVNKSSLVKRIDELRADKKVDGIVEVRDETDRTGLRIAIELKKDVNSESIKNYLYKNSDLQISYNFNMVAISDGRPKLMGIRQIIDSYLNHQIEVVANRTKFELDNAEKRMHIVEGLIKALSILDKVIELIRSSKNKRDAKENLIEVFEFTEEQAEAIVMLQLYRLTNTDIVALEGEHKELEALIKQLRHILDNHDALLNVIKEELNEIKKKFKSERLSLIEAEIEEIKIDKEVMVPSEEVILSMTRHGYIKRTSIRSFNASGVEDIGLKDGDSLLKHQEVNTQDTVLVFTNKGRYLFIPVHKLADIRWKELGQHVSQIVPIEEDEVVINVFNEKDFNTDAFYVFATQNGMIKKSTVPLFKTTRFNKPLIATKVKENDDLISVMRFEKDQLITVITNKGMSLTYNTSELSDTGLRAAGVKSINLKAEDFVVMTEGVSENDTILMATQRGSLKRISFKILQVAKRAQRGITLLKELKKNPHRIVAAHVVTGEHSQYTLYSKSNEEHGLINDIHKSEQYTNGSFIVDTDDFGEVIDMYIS
# Chain of Topoisomerase IV (P0C1S7 whole entry): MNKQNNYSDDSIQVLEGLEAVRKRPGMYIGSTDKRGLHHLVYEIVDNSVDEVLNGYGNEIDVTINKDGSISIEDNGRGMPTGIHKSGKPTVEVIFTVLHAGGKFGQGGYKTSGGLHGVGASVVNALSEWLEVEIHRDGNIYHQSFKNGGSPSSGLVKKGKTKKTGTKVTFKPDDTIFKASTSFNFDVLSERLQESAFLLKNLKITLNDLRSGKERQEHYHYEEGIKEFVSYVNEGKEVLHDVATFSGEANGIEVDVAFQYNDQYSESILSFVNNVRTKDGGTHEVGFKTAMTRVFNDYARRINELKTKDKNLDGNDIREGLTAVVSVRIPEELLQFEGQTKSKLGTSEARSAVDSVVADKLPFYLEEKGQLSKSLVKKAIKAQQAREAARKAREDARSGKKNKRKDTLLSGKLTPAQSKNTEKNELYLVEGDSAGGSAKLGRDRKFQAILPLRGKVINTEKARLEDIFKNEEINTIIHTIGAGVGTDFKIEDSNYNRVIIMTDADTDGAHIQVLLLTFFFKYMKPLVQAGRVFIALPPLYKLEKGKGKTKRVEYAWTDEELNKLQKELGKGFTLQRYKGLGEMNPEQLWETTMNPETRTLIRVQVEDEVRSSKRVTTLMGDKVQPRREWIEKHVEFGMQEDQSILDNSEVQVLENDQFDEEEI
# [24] = Volume of distribution at steady state in ICR (CD-1) mouse at 10 mg/kg, iv measured up to 1440 mins by LC-MS/MS analysis; type: ADME, organism-based; settings: in vivo, read-out: Vdss
# How it was run: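 Male ICR (CD-1) mice, 22 ± 2 g, given free base in DMSO/Solutol HS-15/0.9% NaCl (5/5/90) at 50 mg/kg PO or 10 mg/kg IV. Three mice per timepoint, 8 timepoints. Plasma taken by cardiac puncture at 10–1440 min (PO) or 3–1440 min (IV). Measured by LC-MS/MS, with parameters from noncompartmental analysis.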
# [25] = Permeability of the compound from basolateral to apical side in human Caco-2 cells; type: ADME, cell-based; settings: read-out: permeability
# How it was run: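 Run at RTI International. Covers plasma protein binding (mouse, human; percent free), CACO-2 permeability and efflux, and microsomal stability (mouse and human microsomes) giving half-life.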
# [26] = test system: HepaRG; assay: Cytotoxicity against human HepaRG cells at 100 uM by ATP depletion assay; type: cell-based
# How it was run: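 An ATP depletion read-out in HepaRG cells gave cytotoxicity across 0.01–100 μM, reported as % cytotoxicity at 100 μM.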
# [27] = target: Cytochrome P450 1A2 (Homo sapiens, UniProt P05177); assay: Inhibition of CYP1A2 (unknown origin); type: ADME
smiles,measurement,setting,value
COc1ccc2ncc(F)c(C[C@H](O)[C@H]3OC[C@H](NCc4cc5c(nn4)OCCS5)CO3)c2n1,IC50,[1],202 µM
same,AUC(0-t) at 24 h,[2],5910 ng·h/mL
same,MIC50,[3],> 64 µg/mL
same,inhibition at 10 µM,[4],> 50%
same,MIC50,[5],0.25 µg/mL
same,MIC90,[5],1 µg/mL
same,clearance,[6],69 mL/min/kg
same,inhibition at 10 µM,[7],> 50%
same,inhibition,[8],> 45%
same,inhibition at 10 µM,[9],> 50%
same,half-life,[10],38 min
same,inhibition,[11],> 45%
same,MIC,[12],0.125 µg/mL
same,MIC,[13],0.125 µg/mL
same,IC50,[14],> 125 µM
same,inhibition at 100 µM,[15],< 25%
same,MIC50,[16],0.5 µg/mL
same,IC50,[17],> 125 µM
same,inhibition at 10 µM,[18],> 50%
same,inhibition at 100 µM,[19],< 25%
same,AUC(0-t) at 24 h,[20],2400 ng·h/mL
same,IC50,[21],> 10 µM
same,Survival,[22],>50%
same,IC50,[23],3.5 µM
same,Vd,[24],1 L/kg
same,Papp B→A,[25],81.2 ×10⁻⁶ cm/s
same,Activity,[26],12%
same,IC50,[27],> 10 µM
